System: Fibroblast
Assay: Multiplex assay against human fibroblast
Assay type: toxicity, cell-based
Procedure, shortened: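 Live cells carried four stains from seeding: Hoechst33342, BioTracker Green Microtubule Cytoskeleton Dye, MitoTracker Red and Annexin V Alexa Fluor 680. They were imaged on a CQ1 microscope at 37°C and 5% CO2 after compound addition. Using CellPathfinder machine-learning gating, cells were split into Hoechst high-intensity objects or normal cells, normal cells into healthy, pyknosed or fragmented nuclei, and pyknosed cells into mitotic or apoptotic; tubulin, mitochondrial-mass and membrane-permeability phenotypes are per cents of healthy-nucleus cells.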

[1] = 12 h, 1 µM, compound concentration 1 uM, replicate 1
[2] = 12 h, 1 µM, compound concentration 1 uM, replicate 2
[3] = 12 h, 10 µM, compound concentration 10 uM, replicate 1
[4] = 12 h, 10 µM, compound concentration 10 uM, replicate 2
[5] = 24 h, 1 µM, compound concentration 1 uM, replicate 1
[6] = 24 h, 1 µM, compound concentration 1 uM, replicate 2
[7] = 24 h, 10 µM, compound concentration 10 uM, replicate 1
[8] = 24 h, 10 µM, compound concentration 10 uM, replicate 2
[9] = 48 h, 1 µM, compound concentration 1 uM, replicate 1
[10] = 48 h, 1 µM, compound concentration 1 uM, replicate 2
[11] = 48 h, 10 µM, compound concentration 10 uM, replicate 1
[12] = 48 h, 10 µM, compound concentration 10 uM, replicate 2

CC[C@@H](C)Nc1nc(C)nc2c(-c3ccc(OC)nc3C)c(C)nn12 [PEXACERFONT]
Population Apoptotic (%) [1]: 40% | Population Fragmented Nuclei (%) [1]: 12% | Population Healthy Nuclei (%) [1]: 66% | Population Hoechst High Intensity Objects (%) [1]: 1% | Population Membrane Permeable-Phenotype (%) [1]: 2% | Population Mitochondria Different-Phenotype (%) [1]: 4% | Population Mitotic Cells (%) [1]: 60% | Population Normal (%) [1]: 98% | Population Pyknosed Nuclei (%) [1]: 20% | Population Tubulin-Different-Phenotype (%) [1]: 35% | Total Cell Count [1]: 147 | Population Apoptotic (%) [2]: 25% | Population Fragmented Nuclei (%) [2]: 32% | Population Healthy Nuclei (%) [2]: 44% | Population Hoechst High Intensity Objects (%) [2]: 2% | Population Membrane Permeable-Phenotype (%) [2]: 15% | Population Mitotic Cells (%) [2]: 75% | Population Normal (%) [2]: 97% | Population Pyknosed Nuclei (%) [2]: 24% | Population Tubulin-Different-Phenotype (%) [2]: 65% | Total Cell Count [2]: 103 | Population Apoptotic (%) [3]: 43% | Population Fragmented Nuclei (%) [3]: 15% | Population Healthy Nuclei (%) [3]: 55% | Population Hoechst High Intensity Objects (%) [3]: 2% | Population Membrane Permeable-Phenotype (%) [3]: 0% | Population Mitochondria Different-Phenotype (%) [3]: 19% | Population Mitotic Cells (%) [3]: 56% | Population Normal (%) [3]: 97% | Population Pyknosed Nuclei (%) [3]: 29% | Population Tubulin-Different-Phenotype (%) [3]: 62% | Total Cell Count [3]: 143 | Population Apoptotic (%) [4]: 38% | Population Fragmented Nuclei (%) [4]: 21% | Population Healthy Nuclei (%) [4]: 40% | Population Hoechst High Intensity Objects (%) [4]: 8% | Population Membrane Permeable-Phenotype (%) [4]: 7% | Population Mitochondria Different-Phenotype (%) [4]: 9% | Population Mitotic Cells (%) [4]: 61% | Population Normal (%) [4]: 91% | Population Pyknosed Nuclei (%) [4]: 38% | Population Tubulin-Different-Phenotype (%) [4]: 68% | Total Cell Count [4]: 147 | Population Apoptotic (%) [5]: 52% | Population Fragmented Nuclei (%) [5]: 16% | Population Healthy Nuclei (%) [5]: 70% | Population Hoechst High Intensity Objects (%) [5]: 1% | Population Membrane Permeable-Phenotype (%) [5]: 0% | Population Mitochondria Different-Phenotype (%) [5]: 3% | Population Mitotic Cells (%) [5]: 47% | Population Normal (%) [5]: 98% | Population Pyknosed Nuclei (%) [5]: 13% | Population Tubulin-Different-Phenotype (%) [5]: 38% | Total Cell Count [5]: 157 | Population Apoptotic (%) [6]: 47% | Population Fragmented Nuclei (%) [6]: 35% | Population Healthy Nuclei (%) [6]: 42% | Population Hoechst High Intensity Objects (%) [6]: 3% | Population Membrane Permeable-Phenotype (%) [6]: 20% | Population Mitochondria Different-Phenotype (%) [6]: 2% | Population Mitotic Cells (%) [6]: 52% | Population Normal (%) [6]: 96% | Population Pyknosed Nuclei (%) [6]: 22% | Population Tubulin-Different-Phenotype (%) [6]: 61% | Total Cell Count [6]: 108 | Population Apoptotic (%) [7]: 37% | Population Fragmented Nuclei (%) [7]: 16% | Population Healthy Nuclei (%) [7]: 56% | Population Hoechst High Intensity Objects (%) [7]: 1% | Population Membrane Permeable-Phenotype (%) [7]: 2% | Population Mitochondria Different-Phenotype (%) [7]: 10% | Population Mitotic Cells (%) [7]: 62% | Population Normal (%) [7]: 98% | Population Pyknosed Nuclei (%) [7]: 27% | Population Tubulin-Different-Phenotype (%) [7]: 68% | Total Cell Count [7]: 139 | Population Apoptotic (%) [8]: 38% | Population Fragmented Nuclei (%) [8]: 18% | Population Healthy Nuclei (%) [8]: 47% | Population Hoechst High Intensity Objects (%) [8]: 7% | Population Membrane Permeable-Phenotype (%) [8]: 20% | Population Mitochondria Different-Phenotype (%) [8]: 6% | Population Mitotic Cells (%) [8]: 61% | Population Normal (%) [8]: 92% | Population Pyknosed Nuclei (%) [8]: 33% | Population Tubulin-Different-Phenotype (%) [8]: 76% | Total Cell Count [8]: 143 | Population Apoptotic (%) [9]: 54% | Population Fragmented Nuclei (%) [9]: 15% | Population Healthy Nuclei (%) [9]: 69% | Population Hoechst High Intensity Objects (%) [9]: 8% | Population Membrane Permeable-Phenotype (%) [9]: 1% | Population Mitochondria Different-Phenotype (%) [9]: 0% | Population Mitotic Cells (%) [9]: 45% | Population Normal (%) [9]: 91% | Population Pyknosed Nuclei (%) [9]: 15% | Population Tubulin-Different-Phenotype (%) [9]: 30% | Total Cell Count [9]: 160 | Population Apoptotic (%) [10]: 25% | Population Fragmented Nuclei (%) [10]: 40% | Population Healthy Nuclei (%) [10]: 45% | Population Hoechst High Intensity Objects (%) [10]: 1% | Population Membrane Permeable-Phenotype (%) [10]: 26% | Population Mitochondria Different-Phenotype (%) [10]: 4% | Population Mitotic Cells (%) [10]: 75% | Population Normal (%) [10]: 98% | Population Pyknosed Nuclei (%) [10]: 14% | Population Tubulin-Different-Phenotype (%) [10]: 52% | Total Cell Count [10]: 113 | Population Apoptotic (%) [11]: 87% | Population Fragmented Nuclei (%) [11]: 23% | Population Healthy Nuclei (%) [11]: 53% | Population Hoechst High Intensity Objects (%) [11]: 3% | Population Membrane Permeable-Phenotype (%) [11]: 0% | Population Mitochondria Different-Phenotype (%) [11]: 14% | Population Mitotic Cells (%) [11]: 12% | Population Normal (%) [11]: 96% | Population Pyknosed Nuclei (%) [11]: 22% | Population Tubulin-Different-Phenotype (%) [11]: 62% | Total Cell Count [11]: 144 | Population Apoptotic (%) [12]: 52% | Population Fragmented Nuclei (%) [12]: 32% | Population Healthy Nuclei (%) [12]: 50% | Population Hoechst High Intensity Objects (%) [12]: 4% | Population Membrane Permeable-Phenotype (%) [12]: 12% | Population Mitochondria Different-Phenotype (%) [12]: 9% | Population Mitotic Cells (%) [12]: 47% | Population Normal (%) [12]: 95% | Population Pyknosed Nuclei (%) [12]: 16% | Population Tubulin-Different-Phenotype (%) [12]: 76% | Total Cell Count [12]: 134

Reference: ChEMBL document CHEMBL5058577, “EUbOPEN Chemogenomics Library 2 (Multiplex)” (2022)
